Compound activity (PubChem BioAssay)
HUVEC inhibit: blocks proliferation of human endothelial cells | HUVEC proliferation, CellTiter-Glo luminescence, 72 h; active compounds read low | viability, % at 10 µM (by protocol) | 1.1% of 86,000 active;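 active = viability at or below 30%; inactive = viability above 30%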;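 also: 100% = median luminescence of DMSO-only cell control wells on each plate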
Fibroblast inh: blocks proliferation of human lung fibroblasts; viability, % at 10 µM; 1.1% of 85,000 active; LL 47 human lung fibroblast viability, ATP luminescence; active compounds read low; AID 719;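 active = viability at or below 50% in the single dose screen; inactive = viability above 50%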;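 also: compound exposure lasted 72 h before the ATP readout; 100% = median luminescence of untreated cell-only wells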
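Benchmarks: Cell-only wells, no compound | Test system: LL 47 human lung fibroblasts, passage 12 or lower | Input: 1,150 cells/well | Measured by: CellTiter-Glo luminescence measuring cellular ATP | Medium: IMEM, 15% FBS supplement | Schedule: Overnight attachment after seeding, then 72 h compound exposure at 37 °C | Doses: Compound addition at 0.1% DMSO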
bCat KO growth: beta-catenin-lacking colon tumor cell growth suppression. 1.5% of 140,000 active. HCT116 beta-catenin knockout viability, CellTiter-Glo, 60 h; active compounds read low. viability, % at 10 µM. AID 818;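 active = viability at or under a set limit, the compound median less 4 SD, cut at about 6% in these data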;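 also: 0% = Hyamine 1622 control at 20 µM and 100% = untreated cell control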
HCT116 PTEN-null: growth suppressors of cells with PTEN tumor suppressor deletion. viability, % at 10 µM. HCT116 PTEN-null viability, CellTiter-Glo, 60 h; active compounds read low. AID 827. 1.2% of 140,000 active;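 active = viability at or below a set limit, 4 SD under the median of all tested compounds, cut at about 3.7% in these data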;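 also: PTEN knockout HCT116 line with beta catenin targeted HCT116 as companion control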
H69AR inhibit: blocks growth of human H69AR lung tumor cells; 6% of 85,000 active; H69AR lung tumor viability, ATP luminescence, 72 h; active compounds read low; AID 598; viability, % at 10 µM;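 active = viability at or below 40%; inactive = viability above 40%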;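 also: multidrug resistant small cell line overexpressing MRP-1 efflux transporter; 100% = mean luminescence of untreated control wells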
* = called active by the depositor; / = no result given. Shown is part of a subset that was picked to be rich in hits.

SMILES	HUVEC inhibit	Fibroblast inh	bCat KO growth	HCT116 PTEN-null	H69AR inhibit
COc1ccc(Cn2c(N)c(C(=O)NCc3ccco3)c3nc4ccccc4nc32)cc1	70	77	52	29	38*
Nc1c(C(=O)NCc2ccco2)c2nc3ccccc3nc2n1CCN1CCOCC1	70	94	52	34	39*
COc1ccc(OC)c2c1CCC1NCCOC21 (configuration not stated)	/	/	105	87	/
CCCCCCCSc1cc(OC)c(CCNC)cc1OC	/	/	1.5*	1.6*	/
CCCCn1c(O)c(C(CC)=NC(C)c2ccccc2)c(=O)[nH]c1=O (configuration not stated)	75	99	46	45	17*
FC(F)(F)c1ccc2c(c1)nnn2C1CCN(Cc2nnnn2Cc2ccccc2)CC1	70	93	55	42	/
CCc1nc2ccccc2c(=O)n1-c1ccc2ccccc2c1	81	91	87	95	31*
Cc1cccn2c(=O)c3c(nc12)N1CCC(Cc2ccccc2)CC1C1(C3)C(=O)N(C)C(=O)N(C)C1=O (configuration not stated)	74	103	68	70	29*
O=c1c2ccccc2nc(-c2ccoc2)n1-c1ccccc1Cl	86	98	36	34	34*
O=c1c2ccccc2nc(-c2ccccc2)n1-c1nccs1	/	/	98	100	/
O=C(Nc1ccccc1)NC1CC2CCC(C1)N2 (configuration not stated)	95	98	104	104	89
CCN(CC)c1ccc(N=Cc2c(O)n(Cc3ccccc3)c(=O)[nH]c2=O)cc1	70	74	86	97	17*
CCOCCCn1c(N)c(C(=O)Nc2sc3c(c2C(=O)OC)CCCC3)c2nc3ccccc3nc21	/	/	48	29	/
CCCCn1c(O)c(C(C)=NC(C)c2ccccc2)c(=O)[nH]c1=O (configuration not stated)	85	108	98	97	28*
Nc1c(C(=O)NCc2ccco2)c2nc3ccccc3nc2n1Cc1ccc(F)cc1	70	85	55	6	22*
CCCCc1ccc2[nH]cc(CCN)c2c1	84	83	18	4	14*
COc1ccc(Cn2c(O)c(C=NCCCn3ccnc3)c(=O)[nH]c2=O)cc1	79	99	91	90	96
COc1ccccc1N1C(=O)NC(=O)C(CCc2ccncc2)(CCc2ccncc2)C1=O	100	109	90	111	105
CCOC(=O)c1c(NC(=O)c2c(N)n(CCCOC)c3nc4ccccc4nc23)sc2c1CCCC2	76	90	4.0*	15	11*
O=C(c1ccccc1F)c1cn(CC(=O)N2CCCCC2)c2ccccc12	90	90	82	81	64
CC(C)OC(=O)c1c(N)n(CC2CCCO2)c2nc3ccccc3nc12 (configuration not stated)	87	/	93	89	34*
Cc1ccc(Cn2nnnc2CN2CCC(n3nnc4cc(C(F)(F)F)ccc43)CC2)cc1	54	75	47	43	2.0*
CCCCOCCCn1c(N)c(C(=O)OCCOC)c2nc3ccccc3nc21	89	111	67	74	59
COc1ccccc1NC1=NCCS1	96	97	96	102	88
O=c1[nH]c(=O)n(CCc2ccccc2)c(O)c1C=NCCN1CCNCC1	101	101	100	99	93
SMILES	HUVEC inhibit	Fibroblast inh	bCat KO growth	HCT116 PTEN-null	H69AR inhibit
CN(C)C=C1C(=O)N(C2CCCCC2)C(=O)N(C2CCCCC2)C1=O	67	95	88	91	31*
Cc1ccc2nsnc2c1-n1c(C)nc2ccccc2c1=O	97	106	101	93	99
N#CCC(=O)NN1Cc2ccccc2C1=N	/	/	88	100	/
CCCCCn1c(N)c(C(=O)NCCN2CCOCC2)c2nc3ccccc3nc21	55	82	53	46	30*
CCCC1(CCC)C(=O)NC(=NCc2ccccc2)NC1=O	51	53	25	46	29*
CCN(CC)c1ccc(N=Cc2c(O)n(-c3ccccc3C)c(=O)[nH]c2=O)cc1	83	93	64	66	55
COc1cccc(OC)c1C1=NCC(=O)Nc2c1oc1ccc(Br)cc21	46	60	15	16	34*
COc1ccc(CCNC(=O)c2c(N)n(CCN3CCOCC3)c3nc4ccccc4nc23)cc1OC	59	92	33	21	12*
Nc1cc(Cl)c2nonc2c1[N+](=O)[O-]	/	/	4.9*	2.2*	/
Cc1c(C(=O)N2CCC3(CC2)OCCO3)sc2ncnc(N(C)c3ccccc3)c12	88	90	97	93	71
CCOc1cc(/C=C2/C(=O)NC(=O)N(c3ccc(CC)cc3)C2=O)ccc1OC(=O)c1cccs1	/	/	101	105	/
COc1ccc(Cn2c(O)c(/C=N/NC(=O)c3ccccc3O)c(=O)[nH]c2=O)cc1	/	/	93	97	/
O=C(c1ccc2c(c1)ncn2C1CCCCCC1)N1CCC2(CC1)OCCO2	97	95	42	42	28*
C=CCn1c(O)c(C=NCCCOc2ccc(CC)cc2)c(=O)[nH]c1=S	49	83	69	70	31*
COc1ccc(C(CC(=O)N2CCC3(CC2)OCCO3)NS(=O)(=O)c2ccc(F)cc2)cc1 (configuration not stated)	/	/	100	92	/
Cc1[nH]c2c(Cl)cccc2c1CCN	93	96	/	/	22*
CCCCCCn1c(N)c(C(=O)NCCN2CCOCC2)c2nc3ccccc3nc21	28*	73	27	1.4*	1.5*
C=CCn1c(O)c(C(C)=Nc2ccc(N(CC)CC)cc2)c(=O)[nH]c1=O	70	66	36	28	20*
CCCNC(=O)c1c(N)n(CC2CCCO2)c2nc3ccccc3nc12 (configuration not stated)	67	92	70	63	87
CCCCn1c(N)c(C(=O)OCC2CCCO2)c2nc3ccccc3nc21 (configuration not stated)	60	87	87	93	50
Fc1ccc2c(c1)nnn2C1CCN(Cc2c(Cl)cccc2Cl)CC1	89	96	83	72	88
CC(C)OCCCNC(=O)c1c(N)n(CC2CCCO2)c2nc3ccccc3nc12 (configuration not stated)	74	96	46	39	62
OC(c1ccccc1)(c1ccccc1)c1ccncc1	/	/	89	92	/
COc1ccccc1-n1c(-c2ccoc2)nc2ccccc2c1=O	/	/	90	82	/
CC(C)CCOC(=O)c1c(N)n(CC2CCCO2)c2nc3ccccc3nc12 (configuration not stated)	66	99	42	44	52
Cc1nc2cc(C(=O)N3CCC4(CC3)OCCO4)ccc2n1-c1cccc(F)c1	100	99	98	95	88
